# The source made the active and inactive calls. The calls are words filed in the database; no cut-off is given here.
# Key:
# [1] = (§1) Antiproliferative activity against lenalidomide-resistant human H929-R10-1 cells incubated for 5 days by CellTiter-Glo assay; assay type: functional; conditions: 120 h
# How it was run: (§2)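 H929 R10-1 cells kept in log phase at 37°C, 5% CO₂, and plated at 5000 cells/well. Compounds were added as 10-point duplicate curves starting at 10µM with 1:3 dilutions, in 0.1% DMSO, final volume 40µl. Plates were incubated for 5 days. Viability was read by CellTiter-Glo luminescence after 1 h at room temperature in the dark. IC50 is the mean of ≥3 separate determinations.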
# [2] = target: Protein cereblon/Zinc finger protein Aiolos (Homo sapiens, UniProt Q96SW2+Q9UKT9); assay: Induction of CRBN-mediated pLOC-ePL-tagged aiolos (unknown origin) degradation in human DF15 cells assessed as minimum protein remaining incubated for 4 hrs by luminescence based beta-galactosidase enzyme fragmentation complementation assay; assay type: cell-based
# [3] = target: Protein cereblon/DNA damage-binding protein 1 (Homo sapiens, UniProt Q96SW2); assay: Displacement of Cy5-conjugated CELMoD from N-terminal 6-His tagged CRBN (1 to 442 residues) (unknown origin)/DDB1 (1 to 1140 residues) (unknown origin) incubated for 10 mins by FRET assay; assay type: protein assay
# PBMC = assay: Cytotoxicity against PBMC (unknown origin); assay type: cell-based
# [4] = target: Protein cereblon/Eukaryotic peptide chain release factor GTP-binding subunit ERF3A (Homo sapiens, UniProt P15170+Q96SW2); assay: Induction of CRBN-mediated pLOC-ePL-tagged GSPT1 (unknown origin) degradation in human DF15 cells assessed as minimum protein remaining incubated for 4 hrs by luminescence based beta-galactosidase enzyme fragmentation complementation assay; assay type: cell-based
# [5] = target: Adrenergic receptor alpha-1 (Homo sapiens) (UniProt P35348+P25100+P35368); assay: Inhibition of adrenergic receptor alpha1 (unknown origin) at 10 uM relative to control; assay type: protein assay
# D(2) dopamine receptor [6] = target: T1, D(2) dopamine receptor (Homo sapiens, UniProt P14416); assay: Inhibition of D2S (unknown origin) at 10 uM relative to control
# [7] = Solubility of the compound; assay type: physicochemical
# [8] = Drug metabolism in assay cell medium assessed as compound racemization measured within 24 hrs; assay type: physicochemical
# How it was run: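 Compound held in the same cell medium used for the H929 R10-1 antiproliferation assay; enantiomer levels followed by chiral monitoring over 24 h.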
# Homo sapiens [9] = organism: Homo sapiens; assay: as §1; assay type: functional; how it was run: as §2
# Homo sapiens [10] = organism: Homo sapiens; assay: Induction of apoptosis in lenalidomide-resistant human H929-R10-1 cells assessed as p27 stabilization at 1 to 100 nM after 72 hrs by Western blot analysis; assay type: functional
# How it was run: (§3)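 H929 R10-1 cells treated with DMSO or compound (1–100 nM) for 72 h, washed in PBS, lysed in NP-40/Tris pH 8 buffer with protease and phosphatase inhibitors; clarified lysates immunoblotted for p27, cleaved caspase-1, -3, -7 and cleaved PARP, with β-tubulin, using fluorescent secondary antibodies.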
# Homo sapiens [11] = organism: Homo sapiens; assay: Induction of apoptosis in lenalidomide-resistant human H929-R10-1 cells assessed as increase in cleaved caspase1 level at 1 to 100 nM after 72 hrs by Western blot analysis; assay type: functional; how it was run: as §3
# Homo sapiens [12] = organism: Homo sapiens; assay: Induction of apoptosis in lenalidomide-resistant human H929-R10-1 cells assessed as increase in cleaved caspase7 level at 1 to 100 nM after 72 hrs by Western blot analysis; assay type: functional; how it was run: as §3
# Homo sapiens [13] = organism: Homo sapiens; assay: Induction of apoptosis in lenalidomide-resistant human H929-R10-1 cells assessed as increase in cleaved caspase3 level at 1 to 100 nM after 72 hrs by Western blot analysis; assay type: functional; how it was run: as §3
# Homo sapiens [14] = organism: Homo sapiens; assay: Induction of apoptosis in lenalidomide-resistant human H929-R10-1 cells assessed as increase in cleaved PARP level after 72 hrs by Western blot analysis; assay type: functional; how it was run: as §3
# Homo sapiens [15] = organism: Homo sapiens; assay: Induction of apoptosis in lenalidomide-resistant human H929-R10-1 cells assessed as caspase3 induction at 1 uM measured over 150 hrs by live cell imaging analysis; assay type: functional
# How it was run: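 Lenalidomide-refractory H929 R10-1 cells were treated at concentrations from 1 nM to 1 μM. Caspase-3 induction was quantified by live-cell imaging over 150 h.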
# D(2) dopamine receptor [16] = target: T1, D(2) dopamine receptor; assay: Agonist activity at D2S (unknown origin)
# [17] = target: D(2) dopamine receptor (Rattus norvegicus) (UniProt P61169); assay: In vivo agonist activity at D2S in rat assessed as suppression of gut motility administered daily for 7 days; assay type: functional, organism-based
Structure (SMILES),IC50 [1],EC50 [2],EC50 [4],inhibition [5],inhibition (D(2) dopamine receptor [6]),other results
C[C@@]1(N2Cc3c(OCc4ccc(CN5CCN(c6ccc(F)cc6F)CC5)cc4)cccc3C2=O)CCC(=O)NC1=O,> 5000 nM,> 100 nM,–,–,–,IC50 [3]: 9620 nM
O=C1CCC(N2Cc3c(OCc4ccc(CN5CCN(c6cccc(F)c6)CC5)cc4)cccc3C2=O)C(=O)N1 (centres undefined),3.7 nM,0.1 nM,> 10000 nM,–,–,Activity (PBMC): Non-Toxic
O=C1CCC(N2Cc3c(OCc4ccc(CN5CCN(c6ccc(Cl)cc6)CC5)cc4)cccc3C2=O)C(=O)N1 (centres undefined),3.6 nM,0.1 nM,> 10000 nM,–,–,Activity (PBMC): Non-Toxic
O=C1CCC(N2Cc3c(OCc4ccc(CN5CCN(c6ccccn6)CC5)cc4)cccc3C2=O)C(=O)N1 (centres undefined),4.6 nM,0.4 nM,–,99%,98%,–
CC(C)N1CCN(Cc2ccc(COc3cccc4c3CN(C3CCC(=O)NC3=O)C4=O)cc2)CC1 (centres undefined),35.1 nM,0.3 nM,–,–,–,–
O=C1CCC(N2Cc3c(OCc4ccc(CN5CCN(c6c(F)cccc6F)CC5)cc4)cccc3C2=O)C(=O)N1 (centres undefined),4 nM,0.3 nM,> 10000 nM,–,–,Activity (PBMC): Non-Toxic
O=C1CCC(N2Cc3c(OCc4ccc(C(=O)N5CCN(c6ccc(F)cc6)CC5)cc4)cccc3C2=O)C(=O)N1 (centres undefined),3.7 nM,0.3 nM,–,–,–,solubility [7]: < 7 µg/mL
O=C1CC[C@@H](N2Cc3c(OCc4ccc(CN5CCN(c6ccc(F)cc6F)CC5)cc4)cccc3C2=O)C(=O)N1,4.3 nM,0.5 nM,–,–,–,IC50 [3]: 1160 nM; Drug metabolism [8]: Metabolite_Detected
CN1C(=O)CCC(N2Cc3c(OCc4ccc(CN5CCN(c6ccc(F)cc6F)CC5)cc4)cccc3C2=O)C1=O (centres undefined),632 nM,> 10000 nM,> 10000 nM,–,–,IC50 [3]: 28000 nM
O=C1CCC(N2Cc3c(OCc4ccc(CN5CCN(c6ccc(Cl)cc6Cl)CC5)cc4)cccc3C2=O)C(=O)N1 (centres undefined),9.2 nM,0.2 nM,> 10000 nM,–,–,Activity (PBMC): Non-Toxic
Cc1ccc(NC(=O)NCc2ccc3c(c2)CN(C2CCC(=O)NC2=O)C3=O)cc1Cl (centres undefined),–,–,–,–,–,IC50 (PBMC): > 5000 nM; Activity (Homo sapiens [9]): Active
O=C1CCC(N2C(=O)c3cccc(OCc4ccc(CN5CCN(c6ccc(F)cc6)CC5)cc4)c3C2=O)C(=O)N1 (centres undefined),146 nM,2.1 nM,> 10000 nM,–,–,IC50 [3]: 322 nM
O=C1CCC(N2Cc3c(OCc4ccc(C(=O)N5CCN(c6ccc(Cl)cc6)CC5)cc4)cccc3C2=O)C(=O)N1 (centres undefined),6.2 nM,0.1 nM,–,33.7%,7.9%,solubility [7]: < 7 µg/mL
Nc1cccc2c1C(=O)N(C1CCC(=O)NC1=O)C2=O (centres undefined),–,–,–,–,–,Activity (Homo sapiens [9]): inactive; Activity (Homo sapiens [10]): inactive; Activity (Homo sapiens [11]): inactive; Activity (Homo sapiens [12]): inactive; Activity (Homo sapiens [13]): inactive; Activity (Homo sapiens [14]): inactive; Activity (Homo sapiens [15]): Active
CC1CCN(Cc2ccc(COc3cccc4c3CN(C3CCC(=O)NC3=O)C4=O)cc2)CC1 (centres undefined),35.1 nM,1 nM,–,40.4%,78.4%,–
O=C1CCC(N2Cc3c(OCc4ccc(CN5CCC(C(F)(F)F)CC5)cc4)cccc3C2=O)C(=O)N1 (centres undefined),8.3 nM,0.6 nM,–,41.5%,95.4%,–
O=C1CC[C@H](N2Cc3c(OCc4ccc(CN5CCN(c6ccc(F)cc6F)CC5)cc4)cccc3C2=O)C(=O)N1,3.8 nM,0.1 nM,–,–,–,IC50 [3]: 37 nM
O=C1CCC(N2Cc3c(OCc4ccc(CN5CCN(c6ccccc6F)CC5)cc4)cccc3C2=O)C(=O)N1 (centres undefined),5 nM,0.2 nM,> 10000 nM,–,–,Activity (PBMC): Non-Toxic
CC(C)C1CCN(Cc2ccc(COc3cccc4c3CN(C3CCC(=O)NC3=O)C4=O)cc2)CC1 (centres undefined),1.4 nM,0.1 nM,–,63%,94%,–
NC(=O)c1ccc(N2CCN(Cc3ccc(COc4cccc5c4CN(C4CCC(=O)NC4=O)C5=O)cc3)CC2)cn1 (centres undefined),3.5 nM,0.4 nM,–,25.2%,32.9%,–

Structure (SMILES),IC50 [1],EC50 [2],EC50 [4],inhibition [5],inhibition (D(2) dopamine receptor [6]),other results
O=C1CCC(N2Cc3c(OCc4ccc(CN5CCN(c6ccc(F)cn6)CC5)cc4)cccc3C2=O)C(=O)N1 (centres undefined),7.4 nM,0.7 nM,–,97.7%,90.8%,–
O=C1CCC(N2Cc3c(OCc4ccc(CN5CCC(F)(F)CC5)cc4)cccc3C2=O)C(=O)N1 (centres undefined),20.5 nM,0.5 nM,–,–,–,–
O=C1CCC(N2Cc3c(OCc4ccc(C(=O)N5CCN(c6ccc(F)cc6F)CC5)cc4)cccc3C2=O)C(=O)N1 (centres undefined),4.9 nM,0.1 nM,–,70.3%,0.4%,solubility [7]: < 7 µg/mL
C[C@]1(N2Cc3c(OCc4ccc(CN5CCN(c6ccc(F)cc6F)CC5)cc4)cccc3C2=O)CCC(=O)NC1=O,496 nM,> 10 nM,–,–,–,IC50 [3]: > 10000 nM
O=C1CCC(N2Cc3c(OCc4ccc(C(=O)N5CCN(c6ccc(Cl)cc6Cl)CC5)cc4)cccc3C2=O)C(=O)N1 (centres undefined),3.3 nM,0.1 nM,–,74.1%,5.6%,solubility [7]: < 7 µg/mL
O=C1CCC(N2Cc3c(OCc4ccc(CN5CCN(c6ccc(F)cc6)CC5)cc4)cccc3C2=O)C(=O)N1 (centres undefined),2.8 nM,0.1 nM,> 10000 nM,100%,94.7%,Activity (PBMC): Non-Toxic
COc1ccc(N2CCN(Cc3ccc(COc4cccc5c4CN(C4CCC(=O)NC4=O)C5=O)cc3)CC2)cc1 (centres undefined),7.1 nM,0.5 nM,> 10000 nM,–,–,Activity (PBMC): Non-Toxic
N#Cc1ccc(N2CCN(Cc3ccc(COc4cccc5c4CN(C4CCC(=O)NC4=O)C5=O)cc3)CC2)c(F)c1 (centres undefined),1.7 nM,0.1 nM,–,67%,54.5%,EC50 (D(2) dopamine receptor [16]): > 10000 nM; Activity [17]: inactive
O=C1CCC(N2C(=O)c3cccc(OCc4ccc(CN5CCN(c6ccc(Cl)cc6Cl)CC5)cc4)c3C2=O)C(=O)N1 (centres undefined),170 nM,3.3 nM,> 10000 nM,–,–,IC50 [3]: 877 nM
O=C1CCC(N2Cc3c(OCc4ccccc4)cccc3C2=O)C(=O)N1 (centres undefined),> 10000 nM,7.5 nM,–,–,–,–
CC1(C)CCN(Cc2ccc(COc3cccc4c3CN(C3CCC(=O)NC3=O)C4=O)cc2)CC1 (centres undefined),9.9 nM,0.3 nM,–,21.5%,66%,–
Nc1cccc2c1CN(C1CCC(=O)NC1=O)C2=O (centres undefined),–,–,–,–,–,Activity (Homo sapiens [9]): inactive; Activity (Homo sapiens [15]): Active
N#Cc1cccnc1N1CCN(Cc2ccc(COc3cccc4c3CN(C3CCC(=O)NC3=O)C4=O)cc2)CC1 (centres undefined),56 nM,1 nM,–,92.1%,100%,–
O=C1CCC(N2Cc3c(OCc4ccc(CN5CCN(c6ccccc6)CC5)cc4)cccc3C2=O)C(=O)N1 (centres undefined),2.1 nM,0.1 nM,> 10000 nM,–,–,Activity (PBMC): Non-Toxic
O=C1CCC(N2Cc3c(OCc4ccc(CN5CCN(c6ccc(Cl)cc6Cl)CC5=O)cc4)cccc3C2=O)C(=O)N1 (centres undefined),6.7 nM,0.6 nM,–,–,–,solubility [7]: < 7 µg/mL
CN1CCN(Cc2ccc(COc3cccc4c3CN(C3CCC(=O)NC3=O)C4=O)cc2)CC1 (centres undefined),510 nM,3 nM,–,–,–,–
O=C1CCC(N2Cc3c(NCc4ccc(CN5CCN(c6ccc(F)cc6F)CC5)cc4)cccc3C2=O)C(=O)N1 (centres undefined),26.3 nM,1.5 nM,> 10000 nM,–,–,IC50 [3]: 194 nM
O=C1CCC(N2C(=O)c3cccc(OCc4ccc(CN5CCN(c6ccc(F)cc6F)CC5)cc4)c3C2=O)C(=O)N1 (centres undefined),159 nM,2.4 nM,> 10000 nM,–,–,IC50 [3]: 502 nM
O=C1CCC(N2Cc3c(OCc4ccc(CN5CCN(c6ccc(F)cc6F)CC5)cc4)cccc3C2=O)C(=O)N1 (racemic),1.7 nM,0.1 nM,> 10000 nM,102%,99.1%,Activity (PBMC): Non-Toxic; IC50 [3]: 55.1 to 502 nM; EC50 (D(2) dopamine receptor [16]): 16 nM; Activity [17]: Active

# Reference: ChEMBL document CHEMBL4627320, “Discovery of CRBN E3 Ligase Modulator CC-92480 for the Treatment of Relapsed and Refractory Multiple Myeloma” (J Med Chem, 2020)
